Series [1] can be described thus: Cytotoxicity against human MCF12A cells at 0.125 to 2 ug/ml after 1 to 5 days by sulforhodamine B assay. The format is cell-based. As to conditions: mcf-12a. In outline: (§1)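 Non-tumor cells seeded at 2×10^4 cells/ml and treated 24 h after seeding, in high-glucose DMEM with pyruvate, 10% FBS and penicillin-streptomycin, 37°C, 5% CO2. Compound exposure 0.125–2 μg/ml for 1, 3 and 5 days, with vehicle controls. Cells fixed and stained with sulforhodamine B for total cell mass. Data given as % of untreated control at each time point; five independent experiments.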
On the technique in general: The SRB assay estimates cell density from bound dye.

Another series has as its system BJ. Description: Cytotoxicity against human BJ cells at 0.125 to 2 ug/ml after 1 to 5 days by sulforhodamine B assay. The format is cell-based. The method, boiled down:
as §1

Series [2] deals with MDA-MB-231. The series is described as follows: Cytotoxicity against human MDA-MB-231 cells at 0.125 to 2 ug/ml after 1 to 5 days by sulforhodamine B assay in presence of taxol. The class given is functional, cell-based.
In series [3] the test system is Hs-578T. The series is described as follows: Cytotoxicity against human Hs578T cells at 0.125 to 2 ug/ml after 1 to 5 days by sulforhodamine B assay in presence of taxol. The class given is functional, cell-based.
Series [4] deals with MCF7. The series is described as follows: Cytotoxicity against human MCF7 cells at 0.125 to 2 ug/ml after 1 to 5 days by sulforhodamine B assay in presence of taxol. The format is functional, cell-based.
The nature of series [5]: Cell cycle arrest against human Hs578T cells assessed as increase in cells at G0/G1 phase at 0.5 ug/ml after 24 to 48 hrs by propidium iodide staining based flow cytometry. The format is functional. As to conditions: Hs-578T. In outline:
(§2)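 Log-phase Hs578T cells exposed 24 and 48 h to 0.5 μg/ml. Adherent plus floating cells fixed in cold 70% ethanol, kept overnight at -20°C, washed into PBS-T (132 mM NaCl, 4 mM KCl, 1.2 mM NaH2PO4, 0.1% Tween). Treated with 20 μg/ml RNase for 45 min at 37°C, then propidium iodide for 30 min at 37°C. Phase percentages read by flow cytometry. Mean ± SEM, 5 experiments.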

Series [6] in a line: Cell cycle arrest against human Hs578T cells assessed as decrease in cells at S phase at 0.5 ug/ml after 24 to 48 hrs by propidium iodide staining based flow cytometry. The class given is functional. As to conditions: Hs-578T. In outline:
as §2
Background: Flow cytometry measures light scatter and fluorescence of single cells or particles in a stream.

A short description of series [7]: Cell cycle arrest against human Hs578T cells assessed as decrease in cells at G2/M phase at 0.5 ug/ml after 24 to 48 hrs by propidium iodide staining based flow cytometry. The format is functional. As to conditions: Hs-578T. In outline: as §2
The subject of series [8] is Hs-578T. The series is described as follows: Cytotoxicity against human Hs578T cells at 0.125 to 2 ug/ml incubated for 6 hrs folowed by drug wash out and fresh medium addition and measured 5 days after wash out. The format is functional, cell-based.
The test system of series [9] is MDA-MB-231. The series is described as follows: Cytotoxicity against human MDA-MB-231 cells at 0.125 to 2 ug/ml after 1 to 5 days by sulforhodamine B assay. The class given is functional, cell-based. The method, boiled down: (§3)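 Sulforhodamine B growth assay in high-glucose DMEM with 10% FBS. Cancer cells seeded at 1×10^4 cells/ml; compound (0.125–2 μg/ml) added 24 h after seeding and left for 1, 3 or 5 days. Cells fixed, total mass stained. Expressed as % of untreated cells at the same time point. Mean ± SEM, five independent experiments.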

The subject of series [10] is Hs-578T. The series is described as follows: Cytotoxicity against human Hs578T cells at 0.125 to 2 ug/ml after 1 to 5 days by sulforhodamine B assay. The format is functional, cell-based. The method, boiled down:
as §3

Series [11] concerns MCF7. The series is described as follows: Cytotoxicity against human MCF7 cells at 0.125 to 2 ug/ml after 1 to 5 days by sulforhodamine B assay. The format is functional, cell-based. The method, boiled down:
as §3

Structures are written as SMILES. Active and inactive are the calls of the source. The rule behind the calls is not given here.

On to `C=C(C)[C@@H]1CC[C@]2(COC(=O)C(C)[n+]3ccc(N(C)C)cc3)CC[C@]3(C)[C@H](CC[C@@H]4[C@@]5(C)CC[C@H](OC(=O)C(C)[n+]6ccc(N(C)C)cc6)C(C)(C)[C@@H]5CC[C@]43C)[C@@H]12.[Cl-].[Cl-]` (some centres not stated), for which the Activity entry (in series [1]; in the series with BJ) was “Toxic” in each case. The inhibition result (in the series on MDA-MB-231 [2]; in the series on Hs-578T [3]; in the series with MCF7 [4]; in series [6]; in [7]; in the series with Hs-578T [8]) was “Active” throughout. Besides, the result in series [5] was Active.

Regarding `C=C(C)[C@@H]1CC[C@]2(COC(=O)C[n+]3ccc(C)cc3C)CC[C@]3(C)[C@H](CC[C@@H]4[C@@]5(C)CC[C@H](OC(=O)C[n+]6ccc(C)cc6C)C(C)(C)[C@@H]5CC[C@]43C)[C@@H]12.[Cl-].[Cl-]`, the Activity entry (in [1]; in the series on BJ) was “Toxic” each time. Further, the “G0/G1 cell cycle arrest” value in series [5] is “Active”. The inhibition entry (in [6]; in the series on Hs-578T [8]) was “Active” in each case.

On to `C=C(C)[C@@H]1CC[C@]2(COC(=O)CCC[n+]3ccc(N(C)C)cc3)CC[C@]3(C)[C@H](CC[C@@H]4[C@@]5(C)CC[C@H](OC(=O)CCC[n+]6ccc(N(C)C)cc6)C(C)(C)[C@@H]5CC[C@]43C)[C@@H]12.[Br-].[Br-]`, for which the Activity entry (in series [1]; in the series with BJ) was “Toxic” each time. Further, the inhibition entry (with MDA-MB-231 [9]; with Hs-578T [10]; in the series with MCF7 [11]; in series [6]; in the series on Hs-578T [8]) was “Active” in each case. The result in series [5] was Active.

The record behind these values is ChEMBL document CHEMBL3351723, “New derivatives of lupane triterpenoids disturb breast cancer mitochondria and induce cell death” (Bioorg Med Chem, 2014).
